From paper PMC3065194 (Biochemical and biophysical research communications, 2010)

Assays:
[1] = biological target: integrin CD11b/CD18 (Mus musculus, UniProt P05555+P11835); assay: Neutrophil adhesion assay; assay type: cell-based; settings: WT B6 mouse neutrophils, Figure 3B
Summary of the method: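 Peritoneal neutrophils were isolated from thioglycollate-stimulated 8–10-week-old WT B6 mice and suspended in TBS with 0.5% gelatin in ligand-coated wells. Cells were incubated 10 min at 37°C with 5 μM test compound plus agonist, either Mn²⁺ (0.1 mM) or PMA (15 nM). Plates were inverted 30 min at room temperature to remove non-adherent cells. Adherent cells were counted by imaging microscopy, in triplicate wells.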

[2] = test system: integrin CD11a/CD18; settings: related integrin CD11a/CD18; cited from earlier work

Sequence of integrin CD11b/CD18 (P05555 17-1153): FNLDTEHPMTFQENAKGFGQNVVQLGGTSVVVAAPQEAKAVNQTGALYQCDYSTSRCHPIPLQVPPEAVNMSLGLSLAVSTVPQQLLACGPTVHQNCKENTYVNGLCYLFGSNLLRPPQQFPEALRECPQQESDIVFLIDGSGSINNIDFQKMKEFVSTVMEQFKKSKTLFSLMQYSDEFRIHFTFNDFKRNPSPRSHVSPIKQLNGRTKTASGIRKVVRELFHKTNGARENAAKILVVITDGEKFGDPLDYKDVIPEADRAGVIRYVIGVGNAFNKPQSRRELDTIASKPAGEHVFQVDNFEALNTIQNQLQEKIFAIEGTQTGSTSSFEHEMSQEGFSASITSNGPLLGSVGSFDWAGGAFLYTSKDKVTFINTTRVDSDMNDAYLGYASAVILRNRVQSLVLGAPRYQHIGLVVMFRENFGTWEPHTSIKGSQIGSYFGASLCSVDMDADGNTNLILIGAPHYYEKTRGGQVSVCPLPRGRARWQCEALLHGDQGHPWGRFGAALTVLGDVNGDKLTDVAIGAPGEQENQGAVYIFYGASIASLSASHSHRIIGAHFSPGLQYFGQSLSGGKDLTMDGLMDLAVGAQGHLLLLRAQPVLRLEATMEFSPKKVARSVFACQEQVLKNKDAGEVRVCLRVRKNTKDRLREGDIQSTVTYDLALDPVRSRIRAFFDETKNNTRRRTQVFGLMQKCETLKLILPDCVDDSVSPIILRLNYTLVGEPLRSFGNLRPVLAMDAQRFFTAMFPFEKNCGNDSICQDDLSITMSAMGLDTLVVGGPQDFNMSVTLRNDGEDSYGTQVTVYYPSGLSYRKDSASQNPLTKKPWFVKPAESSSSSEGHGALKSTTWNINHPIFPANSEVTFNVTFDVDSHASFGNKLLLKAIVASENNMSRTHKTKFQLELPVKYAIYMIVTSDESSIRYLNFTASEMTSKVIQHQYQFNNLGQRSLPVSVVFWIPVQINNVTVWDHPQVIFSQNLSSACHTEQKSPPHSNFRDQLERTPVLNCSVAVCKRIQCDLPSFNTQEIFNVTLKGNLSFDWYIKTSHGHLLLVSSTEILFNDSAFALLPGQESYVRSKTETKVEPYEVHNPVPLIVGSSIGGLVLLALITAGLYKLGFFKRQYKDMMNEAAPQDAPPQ
Sequence of integrin CD11b/CD18 (P11835 24-771): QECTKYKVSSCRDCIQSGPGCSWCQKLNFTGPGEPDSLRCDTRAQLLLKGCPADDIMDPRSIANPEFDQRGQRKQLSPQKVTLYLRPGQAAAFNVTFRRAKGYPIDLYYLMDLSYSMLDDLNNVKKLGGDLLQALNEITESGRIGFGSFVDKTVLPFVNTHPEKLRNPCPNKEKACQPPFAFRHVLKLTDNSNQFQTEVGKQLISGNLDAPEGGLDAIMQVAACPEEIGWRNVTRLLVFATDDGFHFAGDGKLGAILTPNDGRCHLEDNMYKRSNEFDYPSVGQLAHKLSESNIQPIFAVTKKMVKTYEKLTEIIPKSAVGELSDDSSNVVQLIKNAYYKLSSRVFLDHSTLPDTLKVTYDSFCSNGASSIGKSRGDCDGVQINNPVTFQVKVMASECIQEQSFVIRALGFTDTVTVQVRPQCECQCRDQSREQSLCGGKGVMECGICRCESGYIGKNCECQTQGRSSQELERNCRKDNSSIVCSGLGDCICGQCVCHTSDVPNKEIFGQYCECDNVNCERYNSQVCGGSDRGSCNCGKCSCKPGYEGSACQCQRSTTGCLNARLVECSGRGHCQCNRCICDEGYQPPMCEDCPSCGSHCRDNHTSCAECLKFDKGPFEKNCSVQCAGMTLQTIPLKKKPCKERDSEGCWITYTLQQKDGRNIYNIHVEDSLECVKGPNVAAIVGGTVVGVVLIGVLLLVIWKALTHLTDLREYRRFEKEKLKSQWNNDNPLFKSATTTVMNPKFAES

SMILES | neutrophil adhesion to Fg on integrin activation by agonist [1] | IC50 [2] [µM]
CCCCCCCCCCCCCC(=O)O[C@@H]1[C@@H](C)[C@@]2(O)[C@@H](C=C(CO)C[C@]3(O)C(=O)C(C)=C[C@@H]23)[C@@H]2C(C)(C)[C@]12OC(C)=O [PMA, phorbol 12-myristate 13-acetate] | dramatic increase | –
CC[C@H](C)C(=O)O[C@H]1C[C@@H](C)C=C2C=C[C@H](C)[C@H](CC[C@@H]3C[C@@H](O)CC(=O)O3)[C@H]21 [lovastatin] | – | 25
